Source: ChEMBL document CHEMBL2331511, “Novel soluble myeloid cell leukemia sequence 1 (Mcl-1) inhibitor (E,E)-2-(benzylaminocarbonyl)-3-styrylacrylonitrile (4g) developed using a fragment-based approach” (Eur J Med Chem, 2013)
Converted amounts (≈) assume the structure as drawn. The source made the active and inactive calls. The rule behind the calls is not given here.

What was measured:
[1] = target: Bcl-2-like protein 1 (Homo sapiens, UniProt Q07817); assay: Binding affinity to Bcl-xL (unknown origin)
Chain of Bcl-2-like protein 1 (Q07817 whole entry): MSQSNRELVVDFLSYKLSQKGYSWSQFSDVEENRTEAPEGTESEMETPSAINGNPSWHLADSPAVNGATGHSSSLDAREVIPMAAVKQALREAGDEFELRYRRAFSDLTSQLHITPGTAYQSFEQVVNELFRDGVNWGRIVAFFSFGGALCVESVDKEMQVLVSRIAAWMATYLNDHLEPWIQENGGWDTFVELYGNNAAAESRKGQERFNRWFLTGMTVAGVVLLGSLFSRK

[2] = target: T1, Induced myeloid leukemia cell differentiation protein Mcl-1 (Homo sapiens, UniProt Q07820); assay: Binding affinity to his-tagged Mcl-1 (unknown origin) expressed in Escherichia coli BL21 (DE3) cells by ITC analysis
T1 sequence (Q07820 whole entry): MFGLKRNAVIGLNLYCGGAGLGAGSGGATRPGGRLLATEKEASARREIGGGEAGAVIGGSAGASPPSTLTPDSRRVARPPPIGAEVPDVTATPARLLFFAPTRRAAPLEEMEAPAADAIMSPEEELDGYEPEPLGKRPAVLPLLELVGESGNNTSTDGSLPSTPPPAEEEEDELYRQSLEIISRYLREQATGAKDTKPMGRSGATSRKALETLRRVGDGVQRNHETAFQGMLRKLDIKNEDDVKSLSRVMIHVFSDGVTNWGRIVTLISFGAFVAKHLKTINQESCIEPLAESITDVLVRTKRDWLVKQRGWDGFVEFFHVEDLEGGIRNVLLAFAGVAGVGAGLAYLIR
Outline: (§1)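 Isothermal titration calorimetry at 25 °C in 20 mM Tris pH 8.0, 150 mM NaCl, 1% DMSO; twelve 3 μL injections of 300 μM ligand into 30 μM protein. Heats corrected against buffer-only titrations run the same way, and Kd obtained by integrating the raw data and fitting to a one-site model.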

[3] = target: Induced myeloid leukemia cell differentiation protein Mcl-1 (Homo sapiens, UniProt Q07820, R263A); assay: Binding affinity to his-tagged Mcl-1 R263A mutant (unknown origin) expressed in Escherichia coli BL21 (DE3) cells by ITC analysis; outline: as §1
Chain of Induced myeloid leukemia cell differentiation protein Mcl-1 (Homo sapiens, UniProt Q07820, R263A) (Q07820 whole entry R263A): as the sequence (Q07820 whole entry) above, with R263A counted along it

[4] = tested on: MCF7; assay: Induction of apoptosis in human MCF7 cells after 48 hrs by annexin V flow cytometry; format: functional, cell-based; settings: MCF7, 48 h
Outline: (§2)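 Cells exposed to graded concentrations of ligand for 48 h; percentage of apoptotic cells measured by Annexin V flow cytometry, and IC50 taken from the concentration–response.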

[5] = Solubility of the compound in 9:1 ratio of water:ethanol by HPLC analysis; format: physicochemical; settings: 9:1 water:ethanol
[6] = Solubility of the compound in 100 % ethanol by HPLC analysis; format: physicochemical
[7] = target: Apoptosis regulator Bcl-2 (Homo sapiens) (UniProt P10415); assay: Binding affinity to recombinant human Bcl-2
Chain of Apoptosis regulator Bcl-2 (Homo sapiens) (P10415 whole entry): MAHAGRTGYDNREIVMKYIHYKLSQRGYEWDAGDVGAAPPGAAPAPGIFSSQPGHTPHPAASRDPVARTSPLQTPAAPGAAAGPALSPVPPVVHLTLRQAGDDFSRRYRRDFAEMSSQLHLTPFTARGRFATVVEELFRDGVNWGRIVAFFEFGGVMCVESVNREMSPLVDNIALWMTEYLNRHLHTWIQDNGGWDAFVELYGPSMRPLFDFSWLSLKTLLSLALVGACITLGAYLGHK

[8] = target: T1, Induced myeloid leukemia cell differentiation protein Mcl-1; assay: Binding affinity to Mcl-1 (unknown origin) by two-dimensional [15N/1H] NMR analysis
[9] = tested on: H22; assay: Induction of apoptosis in mouse H22 cells after 48 hrs by annexin V flow cytometry; format: functional, cell-based; settings: H22, 48 h; outline: as §2
[10] = tested on: NCI-H23; assay: Induction of apoptosis in human NCI-H23 cells after 48 hrs by annexin V flow cytometry; format: functional, cell-based; settings: NCI-H23, 48 h; outline: as §2
[11] = tested on: HL-60; assay: Induction of apoptosis in human HL60 cells after 48 hrs by annexin V flow cytometry; format: functional, cell-based; settings: HL-60, 48 h; outline: as §2
[12] = tested on: NCI-H23; assay: Ratio of IC50 for human HL60 cells to IC50 for human NCI-H23 cells; format: functional

Structure (SMILES) | Kd ([2]; read-out: Kd) | Kd ([2]; read-out: pKd (converted)) | also measured
CCCC(CSc1ccccc1)Nc1ccc(S(=O)(=O)NC(=O)c2ccc(N3CCN(Cc4ccccc4-c4ccc(Cl)cc4)CC3)cc2)cc1[N+](=O)[O-] (configuration not stated) |  |  | Ki [1]: 0.021 µM
N#C/C(=C\C=C\c1ccccc1)C(N)=O | 1.06 µM | 1.07 µM | Kd [3]: 46.2 µM
N#Cc1c(-c2ccc3c(c2)OCO3)cc(-c2ccccc2O)[nH]c1=O |  |  | Ki [1]: 5.1 µM
Cc1cc2c(C(C)C)c(O)c(O)c(C=O)c2c(O)c1-c1c(C)cc2c(C(C)C)c(O)c(O)c(C=O)c2c1O [GOSSYPOL] | 2.65 µM | 2.63 µM | 
CCNC(=O)CC#N | 6.65 µM | 6.61 µM | 
CCCNC(=O)CC#N | 4.28 µM | 4.27 µM | 
N#C/C(=C\C=C\c1ccccc1)C(=O)NCc1ccccc1 | 0.16 µM | 0.158 µM | IC50 [4]: 5.4 µM; Kd [3]: 6.72 µM; solubility [5]: 200 µg/mL; solubility [6]: 4000 µg/mL (≈ 13.9 mM); Activity [7]: inactive; Activity [8]: Active; IC50 [9]: 3.2 µM; IC50 [10]: 0.38 µM; IC50 [11]: 47.2 µM; Ratio IC50 [12]: 100
NC(=O)c1ccccc1C(=O)c1ccc(Sc2ccc(Cl)cc2)c([N+](=O)[O-])c1 |  |  | Ki [1]: 0.5 µM
C1CSCCN1 [THIOMORPHOLINE] | > 1000 µM |  | 
O=C(Nc1cc(S(=O)(=O)c2ccc(Cl)cc2)ccc1Cl)c1cc(Cl)cc(Br)c1O |  |  | Ki [1]: 4.1 µM
N#CCC(N)=O [CYANOACETAMIDE] | 13.5 µM | 13.5 µM | Kd [3]: > 1000 µM
N#C/C(=C\c1ccccc1)C(N)=O | 2.21 µM | 2.19 µM | 
N#CCC(=O)NCc1ccccc1 | 1.58 µM | 1.58 µM | Kd [3]: 90.8 µM
COC1=CC(c2cc3ccccc3[nH]2)=N/C1=C/c1[nH]cc(C)c1C |  |  | Ki [1]: 4.69 µM
CNC(=O)CC#N | 8.27 µM | 8.32 µM | 
O=C1C(=O)c2cccc3cccc1c23 [ACENAPHTHOQUINONE] | 325 µM | 324 µM | 

The next lines start with results.

Kd ([2]; read-out: Kd) | Kd ([2]; read-out: pKd (converted)) | Structure (SMILES) | also measured
3.71 µM | 3.72 µM | CC(C)c1ccc(Oc2ccc3c(=C(C#N)C#N)c(=O)c4cccc2c43)cc1 | 
1.83 µM | 1.82 µM | N#CC1=C2C(=NC1=O)c1cccc3cccc2c13 | 
1.45 µM | 1.45 µM | CCC(C)(C)c1ccc(Oc2ccc3c(=C(C#N)C#N)c(=O)c4cccc2c43)cc1 | 
52.3 µM | 52.5 µM | N#CC(C#N)=c1c(=O)c2cccc3cccc1c32 | Kd [3]: 51.4 µM
4.24 µM | 4.27 µM | N#CC(C#N)=c1c(=O)c2cccc3c(Oc4ccc(Cl)cc4)ccc1c32 | 
4.93 µM | 4.9 µM | COc1ccc(Oc2ccc3c(=C(C#N)C#N)c(=O)c4cccc2c43)cc1 | 
